Series [1] deals with T1, CYP2D6 (Homo sapiens, UniProt P10635). To be noted: ref Simcyp; cited from earlier work.
The nature of series [2]: logP by shaking octanol/water, HPLC quantification. In kind it is physicochemical. Summed up: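 Shake-flask method: octanol-saturated water holding test compound (~26 mg/mL) was shaken with an equal volume of water-saturated octanol for 1 hour at 23°C. Compound quantified by HPLC in each separated phase.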
The nature of series [3]: Plasma protein binding in fresh human plasma by ultrafiltration. It is filed as in vitro ADME. In outline:
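Fresh human plasma spiked with test compound at 5, 10 and 75 μg/mL and incubated 0.5 hours at 37°C. Ultrafiltration followed by LC-MS/MS of both the ultrafiltrate and the originally spiked plasma.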

The test system of series [4] is CYP3A4/5. Nature of the series: Direct inhibition. In kind it is in vitro ADME. Conditions: human, pooled human liver microsomes, probe midazolam (1'-hydroxylation).
In series [5] the target is T1, CYP2D6. Nature of the series: Direct inhibition. In kind it is in vitro ADME.
For another series, the target named is T2, CYP2B6 (Homo sapiens, UniProt P20813).
T2 sequence (P20813 1-491): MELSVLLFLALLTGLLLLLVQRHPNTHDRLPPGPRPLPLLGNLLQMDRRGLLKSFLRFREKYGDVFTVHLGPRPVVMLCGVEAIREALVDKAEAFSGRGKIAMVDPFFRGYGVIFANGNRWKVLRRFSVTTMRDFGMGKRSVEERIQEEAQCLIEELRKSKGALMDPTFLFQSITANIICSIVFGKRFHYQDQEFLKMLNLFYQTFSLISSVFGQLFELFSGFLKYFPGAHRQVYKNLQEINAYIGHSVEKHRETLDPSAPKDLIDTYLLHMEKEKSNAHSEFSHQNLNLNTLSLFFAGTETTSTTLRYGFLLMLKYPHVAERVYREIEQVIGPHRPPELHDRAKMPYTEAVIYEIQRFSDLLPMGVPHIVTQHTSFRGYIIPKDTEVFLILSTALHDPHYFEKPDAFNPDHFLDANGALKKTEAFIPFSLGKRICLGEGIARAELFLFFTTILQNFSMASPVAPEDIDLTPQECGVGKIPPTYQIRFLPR
In kind it is in vitro ADME. Conditions: pooled human liver microsomes, probe efavirenz (8-hydroxylation). (Liver microsomes are a subcellular fraction often used to study metabolism.)

Series [6] concerns CYP3A4/5. In kind it is in vitro ADME. Conditions: human, pooled human liver microsomes, probe midazolam (1'-hydroxylation).
A further series relates to CYP3A4 mRNA. The series is described as follows: Induction in primary cultures of cryopreserved human hepatocytes. In kind it is cell-based. To be noted: 1 μM, once daily for 3 days, 3 donors. In outline: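 Primary cultures of cryopreserved human hepatocytes, 3 white donors as independent evaluations. Dosed once daily for 3 days with test compound (1, 2.5, 10 μM), vehicle, 25 μM flumazenil (negative control) or 20 μM rifampicin (positive control). Cells lysed and total RNA harvested; CYP3A4 mRNA quantified by RT-PCR.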

Another series concerns human hepatocytes. The series is described as follows: Cell integrity of hepatocyte cultures. Conditions: for Lactate dehydrogenase release: 3 days. It is filed as cell-based. Summed up:
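Cryopreserved primary human hepatocytes from 3 white donors, dosed once daily for 3 days with test compound (1, 2.5, 10 μM), vehicle, 25 μM flumazenil (negative control) or 20 μM rifampicin (positive control). Cell integrity judged by lactate dehydrogenase release into the culture medium and by microscopic review of morphology and confluency.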

Series [7] in a line: Clinical pharmacokinetics, phase I study in patients with solid tumors. In kind it is in vivo. Conditions: human, plasma, iv.
Series [8] deals with T1, CYP2D6. Nature of the series: In vitro time-dependent inhibition of CYP2D6. Conditions: in vitro data. In kind it is in vitro ADME.
For series [9] the following is noted: patients; cited from earlier work.
The next series deals with CYP3A4. To be noted: ref Simcyp; cited from earlier work.
A further series concerns CYP3A. To be noted: cited from earlier work.

Entries after “also recorded” stand apart in the source; their conditions may differ.

Usually logP stands for a log measure of how a compound divides between an organic and an aqueous phase. Low readings indicate a more hydrophilic compound, high ones a more lipophilic compound. In general, fraction unbound refers to free concentration divided by total concentration. A word on the Ki: it is the dissociation constant of the complex between target and ligand, obtained from inhibition or displacement. Higher therefore signals a looser hold on the target. The kinact is the rate constant of inactivation at saturating inhibitor. As usually defined, the Vd is the apparent volume that relates the amount in the body to the concentration in plasma or blood. Higher therefore signals extensive tissue distribution. By clearance is commonly meant a measure of how efficiently the substance is removed, as volume per time. Low values mean a low capacity for elimination, high ones a high capacity for elimination.

T1 sequence (P10635 whole entry): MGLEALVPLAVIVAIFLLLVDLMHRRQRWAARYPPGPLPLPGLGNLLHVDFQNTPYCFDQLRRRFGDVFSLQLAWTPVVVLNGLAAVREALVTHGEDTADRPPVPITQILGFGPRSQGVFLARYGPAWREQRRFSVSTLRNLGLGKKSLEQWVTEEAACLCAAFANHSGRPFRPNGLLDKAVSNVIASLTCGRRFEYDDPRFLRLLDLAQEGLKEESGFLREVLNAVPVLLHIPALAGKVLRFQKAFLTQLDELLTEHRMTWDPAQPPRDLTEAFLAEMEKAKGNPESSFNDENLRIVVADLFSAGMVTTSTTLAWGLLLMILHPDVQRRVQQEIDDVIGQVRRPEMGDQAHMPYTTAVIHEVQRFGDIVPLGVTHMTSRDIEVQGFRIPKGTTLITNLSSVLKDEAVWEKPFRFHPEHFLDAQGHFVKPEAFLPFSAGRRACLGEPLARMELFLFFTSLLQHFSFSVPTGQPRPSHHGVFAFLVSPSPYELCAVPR

Consider `COc1ccc2c(c1)[C@]13CCCC[C@@H]1[C@H](C2)N(C)CC3` [Dextromethorphan], for which the “fmCYP (fraction of substrate metabolized by CYP)” value on CYP2D6 [1] is listed as 0.72.

On to `Cn1c(COP(=O)(NCCBr)NCCBr)cnc1[N+](=O)[O-]` [Evofosfamide, [1‐methyl‐2‐nitro‐1H‐imidazole‐5‐yl] methyl N, N’‐bis [2‐bromoethyl] diamidophosphate], for which the logP at 1 hour in series [2] is 0.92. The compound further returned a fraction unbound at 0.5 h in series [3] of 0.455. The inhibition constant Ki at 5 min in the series with CYP3A4/5 [4] is 141 µM. For the same compound, the inhibition constant (Ki) at CYP2D6 [5] worked out at 85.3 µM. The KI (inactivation) on CYP2B6 was 3200 µM; in the series with CYP3A4/5 [6], 370 µM. In addition, the kinact at CYP2B6 is 0.000533 s⁻¹; with CYP3A4/5 [6] it was 0.000417 s⁻¹. Also, in the series with CYP3A4 mRNA, the “Effect on CYP3A4 mRNA” value is recorded as “no increase; also recorded: No induction”. Besides, the “Microscopic evaluation of toxicity” value in the series with human hepatocytes (1 μM, day 3, some signs of toxicity in third preparation) is reported as “no signs of toxicity in two of the three donor cells”; in the series with human hepatocytes (2.5 and 10 μM) it was “Toxicity was observed in all donor cells”. For the same compound, the Lactate dehydrogenase release entry was “higher” with human hepatocytes (10 μM, versus control incubations); “comparable to control incubations” in the series on human hepatocytes (1 and 2.5 μM). Besides, the Vd in [7] came out at 0.43 L/kg. Moreover, in [7], the clearance is 1060 mL/min. The “Time-dependent inhibition of CYP2D6” value on CYP2D6 [8] was “not time‐dependent”. Moreover, the Elimination half-life in [9] is 48.6 min.

On to `Cc1ncc2n1-c1ccc(Cl)cc1C(c1ccccc1F)=NC2` [Midazolam], for which the “fmCYP (fraction of substrate metabolized by CYP)” value in the series with CYP3A4 is listed as 0.96. In addition, the “Fraction escaping gut metabolism in the absence of inhibitor (fG)” value in the series on CYP3A is listed as 0.57.

The record behind these values is PMC6310869 (CPT: Pharmacometrics & Systems Pharmacology, 2018).
